Compounds with a hit are over-represented: about 29% of the library has one in this group of screens.
CYP2C19 inhib: human CYP2C19 inhibition. 96,000 compounds, 21% hits. CYP2C19 Supersomes, luciferin-H EGE luminescence, 30 min. inhibition, % at 5 µM;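 active = CYP2C19 inhibition above a set limit at 5 µM in the primary screen, cut at about 50% in these data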;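 note: plate controls were negative control wells for no effect and 2.5 mM tranylcypromine positive control for full effect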
Target sequence (P33261 whole entry, looked up): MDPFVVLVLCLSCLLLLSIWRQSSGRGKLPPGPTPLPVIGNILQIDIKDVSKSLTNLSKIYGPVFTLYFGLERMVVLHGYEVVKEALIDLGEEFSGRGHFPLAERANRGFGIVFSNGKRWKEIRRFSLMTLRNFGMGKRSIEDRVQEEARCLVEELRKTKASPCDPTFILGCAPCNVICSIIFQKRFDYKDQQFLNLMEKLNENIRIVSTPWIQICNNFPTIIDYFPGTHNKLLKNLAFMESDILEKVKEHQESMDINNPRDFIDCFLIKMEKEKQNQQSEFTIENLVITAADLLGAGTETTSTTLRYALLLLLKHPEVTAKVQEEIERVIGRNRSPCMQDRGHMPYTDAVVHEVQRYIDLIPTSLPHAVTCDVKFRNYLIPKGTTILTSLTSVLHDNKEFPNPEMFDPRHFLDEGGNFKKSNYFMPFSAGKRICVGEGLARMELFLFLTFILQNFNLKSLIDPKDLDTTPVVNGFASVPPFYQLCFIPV
Ecoli WT expand: blocks growth of wild type E. coli BW25113; OD600 absorbance; growth inhibition, % at 100 µM; 98,000 compounds, 0.15% hits; AID 710;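 active = growth inhibition above about 50% at one test dose, limit read from the data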;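 note: growth measured after 20 h incubation at 37 °C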
CYP2C9 act: activators of human CYP2C9; recombinant CYP2C9, luciferin-H conversion, luminescence; stronger effect = higher value; factor 1 = untreated enzyme, 0 = blocked; activation factor at 5 µM; AID 1024; 96,000 compounds, 1.4% hits;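 active = activation factor of 2 or more for CYP2C9 at a 5 µM dose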;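 note: 0 = sulfaphenazole-blocked wells and 1 = vehicle-only wells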
CYP2C9 inhib: inhibitors of human CYP2C9 | P11712 | 96,000 compounds, 20% hits | inhibition, % at 5 µM | CYP2C9 Supersomes, luciferin-H conversion, luminescence | AID 777;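 active = blocking of liver enzyme CYP2C9 beyond about 50% at 5 µM, limit read from the data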
CYP2C19 activ: increases human CYP2C19 enzyme activity; 96,000 tested, under 10 active; P33261; activation factor at 5 µM; recombinant CYP2C19, luciferin-H EGE luminescence; stronger effect = higher value; 0 = fully inhibited enzyme, 1 = untreated enzyme; AID 1025;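 active = activation factor of at least 2 at 5 µM in the primary screen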;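 note: 0 = wells with 2.5 mM tranylcypromine and 1 = vehicle-only wells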
tolC growth inh: blocks growth of E. coli BW25113 tolC mutant; growth inhibition, % at 10 µM (by protocol); OD615; 65,000 compounds, 2.2% hits;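 active = growth inhibition at or above a cutoff equal to the mean over every tested compound plus 3 SD, cut at about 60% in these data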;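 note: growth measured after 20 h incubation at 37 °C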
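Test system: tolC-deleted E. coli BW25113; medium: LB with kanamycin 50 µg/mL; compound: single-point testing at 10 µM; incubation: 20 h compound exposure of bacteria at 37 °C; signal: OD at 615 nm; evaluation: growth inhibition in percent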
* marks the source's active call; other numbers are inactive results.

Results for CCOC(=O)N1CCC(NC(=O)c2cccc3c2C(=O)N(c2ccc(OC)cc2)C3)CC1 ?
CYP2C19 inhib: 97*; Ecoli WT expand: -20; CYP2C9 act: 0; CYP2C9 inhib: 98*; CYP2C19 activ: 0; tolC growth inh: 49

Results for CS(=O)(=O)Nc1ccccc1C(=O)Nc1cc(Cl)cc(Cl)c1 ?
CYP2C19 inhib: 0; Ecoli WT expand: 0; CYP2C9 act: 0.6; CYP2C9 inhib: 38; CYP2C19 activ: 1

How did Cc1cccc(NC(=O)C2NC(=O)CC2c2ccccc2)c1C (stereo unspecified) do in these assays?
CYP2C19 inhib: 58*; Ecoli WT expand: 0; CYP2C9 act: 0.8; CYP2C9 inhib: 16; CYP2C19 activ: 0.4

Results for CC(C)CCC(C)N=Cc1c(O)n(Cc2ccccc2)c(=O)c2ccccc12 (stereo unspecified) ?
CYP2C19 inhib: -4; Ecoli WT expand: -20; CYP2C9 act: 0.1; CYP2C9 inhib: 86*; CYP2C19 activ: 1

How did CS(=O)(=O)N(CC(=O)N1CCCCCC1)c1ccc2c(c1)OCCO2 do in these assays?
CYP2C19 inhib: 18; Ecoli WT expand: -2; CYP2C9 act: 1.7; CYP2C9 inhib: -65; CYP2C19 activ: 0.8; tolC growth inh: -8

How did CCCn1c(SCC(=O)N2CCN(c3ccccc3)CC2)nc2ccccc2c1=O do in these assays?
CYP2C19 inhib: 97*; Ecoli WT expand: -17; CYP2C9 act: 0.1; CYP2C9 inhib: 93*; CYP2C19 activ: 0; tolC growth inh: 14

What do the screens show for `CCn1c(SCC(=O)Nc2nc3ccc(OC)cc3s2)nc2c1c(=O)n(C)c(=O)n2C`?
CYP2C19 inhib: 28; Ecoli WT expand: 0; CYP2C9 act: 0.4; CYP2C9 inhib: 62*; CYP2C19 activ: 0.7; tolC growth inh: 13

What do the screens show for `O=c1c2ccccc2n(Cc2cccc(F)c2)c(=O)n1C1CCCC1`?
CYP2C19 inhib: 32; Ecoli WT expand: -13; CYP2C9 act: 0.7; CYP2C9 inhib: 27; CYP2C19 activ: 0.7; tolC growth inh: 77*

How did O=C(NC(=O)c1ccncc1)NC(c1ccccc1)c1ccccc1 do in these assays?
CYP2C19 inhib: 34; Ecoli WT expand: 6; CYP2C9 act: 0.7; CYP2C9 inhib: 34; CYP2C19 activ: 0.7

How did C=CCNc1ncnc2c1[nH]c1ccc(C)cc12 do in these assays?
CYP2C19 inhib: 45; Ecoli WT expand: 82*; CYP2C9 act: 0.4; CYP2C9 inhib: 56*; CYP2C19 activ: 0.6; tolC growth inh: 90*

How did COc1ccc(/C=C/c2c([N+](=O)[O-])c(=O)n(C)c(=O)n2C)cc1O do in these assays?
CYP2C19 inhib: 10; Ecoli WT expand: -7; CYP2C9 act: 0.5; CYP2C9 inhib: 53*; CYP2C19 activ: 0.9

How did Cn1c(=O)c2c(nc(CN3CCN(Cc4ccccc4)CC3)n2Cc2ccc(Cl)cc2)n(C)c1=O do in these assays?
CYP2C19 inhib: 33; Ecoli WT expand: 5; CYP2C9 act: 0.5; CYP2C9 inhib: 51*; CYP2C19 activ: 0.7; tolC growth inh: 4

Results for CCC1(C)CC(C(CC(=O)O)c2ccc(C)cc2)CCO1 (stereo unspecified) ?
CYP2C19 inhib: 29; Ecoli WT expand: 0; CYP2C9 act: 0.5; CYP2C9 inhib: 49; CYP2C19 activ: 0.7

Results for CON/C=C(\C=Nc1ccc(F)cc1)c1ncc(C(F)(F)F)cc1Cl ?
CYP2C19 inhib: -15; Ecoli WT expand: 1; CYP2C9 act: 0.8; CYP2C9 inhib: 21; CYP2C19 activ: 1.1

How did COc1ccc(C(=O)Nc2cccc(C(C)=O)c2)cc1OC do in these assays?
CYP2C19 inhib: 41; Ecoli WT expand: -1; CYP2C9 act: 0.9; CYP2C9 inhib: 9; CYP2C19 activ: 0.6; tolC growth inh: -20

Results for N#Cc1c(NC(=O)c2ccc(Cn3cc(Br)cn3)o2)sc2c1CCCCCC2 ?
CYP2C19 inhib: 31; Ecoli WT expand: -16; CYP2C9 act: 0.4; CYP2C9 inhib: 58*; CYP2C19 activ: 0.7; tolC growth inh: 61*

Results for O=C1Cc2ccccc2C(c2ccc(Br)cc2)N1 (stereo unspecified) ?
CYP2C19 inhib: 100*; Ecoli WT expand: 0; CYP2C9 act: 0.3; CYP2C9 inhib: 71*; CYP2C19 activ: 0

How did O=C(O)C1CCN(c2nc(-c3ccccc3)nc3c2oc2ccccc23)CC1 do in these assays?
CYP2C19 inhib: -1; Ecoli WT expand: 9; CYP2C9 act: 1.2; CYP2C9 inhib: -16; CYP2C19 activ: 1; tolC growth inh: 42

Results for CC1Cc2ccccc2N1S(=O)(=O)c1cccc2nsnc12 (stereo unspecified) ?
CYP2C19 inhib: 79*; Ecoli WT expand: 6; CYP2C9 act: 0; CYP2C9 inhib: 99*; CYP2C19 activ: 0.2; tolC growth inh: 23

Results for CN(c1cccc(NS(=O)(=O)c2cccs2)c1)S(C)(=O)=O ?
CYP2C19 inhib: 20; Ecoli WT expand: 9; CYP2C9 act: 1.2; CYP2C9 inhib: -18; CYP2C19 activ: 0.8; tolC growth inh: 4

How did CC(C)(C)c1ccc(-c2cc(C(=O)NNC(=O)Nc3ccccc3)c3ccccc3n2)cc1 do in these assays?
CYP2C19 inhib: 38; Ecoli WT expand: -7; CYP2C9 act: 0.2; CYP2C9 inhib: 82*; CYP2C19 activ: 0.6

How did C#CCNc1nc(CC)nc2c1nnn2Cc1ccccc1F do in these assays?
CYP2C19 inhib: 52*; Ecoli WT expand: -1; CYP2C9 act: 0.9; CYP2C9 inhib: 10; CYP2C19 activ: 0.5; tolC growth inh: -1

Results for CCOC(=O)Cn1c(=O)n(C2CCCC2)c(=O)c2ccccc21 ?
CYP2C19 inhib: 91*; Ecoli WT expand: 4; CYP2C9 act: 0.2; CYP2C9 inhib: 77*; CYP2C19 activ: 0.1; tolC growth inh: 11

Results for COc1ccc(OCC(O)Cn2c(=N)n(Cc3ccccc3)c3ccccc32)cc1 (stereo unspecified) ?
CYP2C19 inhib: 49; Ecoli WT expand: 25; CYP2C9 act: 0.8; CYP2C9 inhib: 22; CYP2C19 activ: 0.5; tolC growth inh: 66*

What do the screens show for `CCc1ccc(OCC(O)CN2CCN(c3ccccc3)CC2)cc1` (stereo unspecified)?
CYP2C19 inhib: 67*; Ecoli WT expand: 10; CYP2C9 act: 0.8; CYP2C9 inhib: 16; CYP2C19 activ: 0.3; tolC growth inh: 7

Results for COCCNC(=O)c1sc2ncn(CC(=O)N3CCCCC3)c(=O)c2c1C ?
CYP2C19 inhib: -17; Ecoli WT expand: 0; CYP2C9 act: 0.7; CYP2C9 inhib: 27; CYP2C19 activ: 1.2; tolC growth inh: -16

How did CC(=O)c1cc(-c2ccccc2)n(CC(=O)NC2CCCC2)c1C do in these assays?
CYP2C19 inhib: 17; Ecoli WT expand: 2; CYP2C9 act: 0.8; CYP2C9 inhib: 22; CYP2C19 activ: 0.8

How did COc1ccc(-c2noc(CSc3nnc(-c4ccccc4)n3C)n2)cc1 do in these assays?
CYP2C19 inhib: 84*; Ecoli WT expand: 5; CYP2C9 act: 0.3; CYP2C9 inhib: 66*; CYP2C19 activ: 0.2

How did CCOC(=O)Cn1cc(/C=N/NC(=O)c2ccc(C#N)cc2F)c2ccccc21 do in these assays?
CYP2C19 inhib: 22; Ecoli WT expand: 10; CYP2C9 act: 0.3; CYP2C9 inhib: 75*; CYP2C19 activ: 0.8

How did COC(=O)c1ccc(S(=O)(=O)N2CCCC2)o1 do in these assays?
CYP2C19 inhib: -7; Ecoli WT expand: 1; CYP2C9 act: 1; CYP2C9 inhib: -4; CYP2C19 activ: 1.1; tolC growth inh: -4
